Measured values from ChEMBL document CHEMBL5357028, “Acetogenins from the Stem of Uvaria rufa and Their Cytotoxic Activity” (J Nat Prod, 2024).
pIC50: −log10 of the molar value. Structures can show the parent of a compound that is named as a salt. Activity calls are given as the source filed them. No cut-off for these calls is given here.

Assays:
[1] = tested on: HCT-116; test: Cytotoxicity against human HCT-116 cells assessed as reduction in cell viability measured after 72 hrs by MTT assay; format: functional, cell-based; settings: HCT-116, 72 h
Procedure, shortened: (§1)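 Cells grown at 37°C, 5% CO₂ (22Rv1 in RPMI 1640, HCT 116 in McCoy's; 10% FBS, penicillin/streptomycin). Trypsinized, 5000 cells/well seeded, 24 h attachment. DMSO stocks diluted in medium to final 100, 20, 4, 0.8, 0.16 and 0.032 μM; 0.5% DMSO vehicle control. After 72 h, MTT 0.5 mg/mL final for 3 h; formazan dissolved in DMSO, A570. Viability relative to DMSO control; duplicates, three independent experiments; IC50 calculated.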

[2] = tested on: CWR22R; test: Cytotoxicity against human 22Rv1 cells assessed as reduction in cell viability measured after 72 hrs by MTT assay; format: functional, cell-based; settings: 22Rv1, 72 h; procedure, shortened: as §1
[3] = tested on: OVCAR-3; test: Cytotoxicity against human OVCAR-3 cells assessed as reduction in cell viability measured after 72 hrs by MTS assay; format: functional, cell-based; settings: OVCAR-3, 72 h
Procedure, shortened: (§2)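 Cells exposed to test substance for 72 h. Viability read by MTS-based absorbance assay (CellTiter 96 AQueous One Solution) relative to DMSO solvent control. Paclitaxel served as positive control.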

[4] = tested on: MDA-MB-435; test: Cytotoxicity against human MDAMB-435 cells assessed as reduction in cell viability measured after 72 hrs by MTS assay; format: functional, cell-based; settings: MDA-MB-435, 72 h; procedure, shortened: as §2
[5] = tested on: Mycobacterium tuberculosis; test: Antitubercular activity against Mycobacterium tuberculosis H37Rv assessed as inhibition of bacterial growth upto 100 ug/ml; format: functional, organism-based; settings: dose <= 100.0 µg/ml

Row | Compound | pIC50 [1] | pIC50 [2] | pIC50 [3] | pIC50 [4] | Activity [5]
1 | COc1cc([C@@H]2c3cc4c(cc3[C@@H](O[C@@H]3O[C@@H]5CO[C@@H](C)O[C@H]5[C@H](O)[C@H]3O)[C@H]3COC(=O)[C@H]23)OCO4)cc(OC)c1O [ETOPOSIDE] | 5.74 | 5.64 |  |  | 
2 | CCCCCC[C@H](O)CCC[C@H](O)[C@H]1CC[C@H]([C@H]2CC[C@H]([C@H](O)CCCCCCCCCCCCCCC3=C[C@H](C)OC3=O)O2)O1 | 5.92 | 5.25 | 5.36 | 5.35 | 
3 | CCCCCCCCCC[C@@H](O)[C@H]1CC[C@H]([C@H]2CC[C@H]([C@H](O)CCCCCCCCC[C@@H](O)CCC3=C[C@H](C)OC3=O)O2)O1 | 5.04 | 4.76 | 5.46 | 5.34 | inactive
4 | CCCCCC[C@H](O)CCC[C@H](O)[C@H]1CC[C@H]([C@H]2CC[C@H]([C@H](O)CCCCCCCCC[C@@H](O)CCC3=C[C@H](C)OC3=O)O2)O1 | 5.74 | 5.09 | 5.35 | 5.36 | 
5 | CCCCCC[C@H](O)CCC[C@H](O)[C@H]1CC[C@H]([C@H]2CC[C@H]([C@H](O)CCCCCCCCCCCCC3=C[C@H](C)OC3=O)O2)O1 [SQUAMOCIN] | 5.92 | 5.19 | 5.35 | 5.34 | 
6 | CCCCCCCCCC[C@H](O)[C@H]1CC[C@H]([C@H]2CC[C@H]([C@H](O)CCCCCCCCCCCCC3=C[C@H](C)OC3=O)O2)O1 [BULLANIN] | 4.54 | 4.78 | < 5.00 | 5.28 | 
7 | CC[C@]1(O)C[C@@H]2CN(CCc3c([nH]c4ccccc34)[C@@](C(=O)OC)(c3cc4c(cc3OC)N(C)[C@H]3[C@@](O)(C(=O)OC)[C@H](OC(C)=O)[C@]5(CC)C=CCN6CC[C@]43[C@@H]65)C2)C1 [VINBLASTINE SULFATE] | 9.00 | 9.00 |  |  | 
8 | CCCCCCCCCC[C@@H](O)[C@H]1CC[C@H]([C@H]2CC[C@H]([C@H](O)CCCCCCCCC[C@H](O)CCC3=C[C@H](C)OC3=O)O2)O1 [UVARIGRANDIN A] | 5.26 | 5.15 | 5.34 | 5.39 | 
9 | CCCCCCCCCC[C@H](O)[C@H]1CC[C@H]([C@H]2CC[C@H]([C@H](O)CCCCCCCC[C@H](O)CCCC3=C[C@H](C)OC3=O)O2)O1 | 5.00 | 4.90 |  |  | 
10 | CCCCCCCCCC[C@@H](O)[C@H]1CC[C@H]([C@H]2CC[C@H]([C@H](O)CCCCCCCCCCCCC3=C[C@H](C)OC3=O)O2)O1 [ISODESAACETYLUVARICIN] | 5.55 | 5.11 | < 5.00 | 5.39 | 
11 | CCCCCCCCCC[C@H](O)[C@H]1CC[C@H]([C@H]2CC[C@H]([C@H](O)CCCCCCCC[C@H](O)[C@H](O)CCC3=C[C@H](C)OC3=O)O2)O1 | 4.82 | 5.08 | < 5.00 | 5.34 | 
12 | CCCCCCCCCC[C@@H](O)[C@H]1CC[C@H]([C@H]2CC[C@H]([C@H](O)CCCCCCCC[C@H](O)[C@H](O)CCC3=C[C@H](C)OC3=O)O2)O1 | 5.57 | 5.26 | 5.43 | 5.36 | 
13 | CC(=O)O[C@H]1C(=O)[C@@]2(C)[C@H]([C@H](OC(=O)c3ccccc3)[C@]3(O)C[C@H](OC(=O)[C@H](O)[C@@H](NC(=O)c4ccccc4)c4ccccc4)C(C)=C1C3(C)C)[C@]1(OC(C)=O)CO[C@@H]1C[C@@H]2O [PACLITAXEL] |  |  | 8.25 | 8.59 | 
